Assays:
kisspeptin = experiment: SPR binding of RFRP-3 to immobilized kisspeptin; design: species or system rat; details: Biacore T200
Procedure, shortened: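 Kisspeptin at 20 µg/ml in sodium acetate pH 5.5 was coupled to a CM5 chip (5,720 RU). Running buffer was PBS-P: 10 mM phosphate, 2.7 mM KCl, 137 mM NaCl, 0.05% P20, pH […]. Test peptide at 3.125–50 µM went over the detection and reference channels at 4 °C: 60 s injection, 15 µl/min, 15 min dissociation. Regeneration used 10 mM glycine-HCl pH 2.0 for 30 s; kinetic parameters were fitted.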

GnRH neurons = details: cited from earlier work
mice = details: cited from earlier work
LH and FSH = details: Japanese quail; cited from earlier work

| Substance | direct binding to kisspeptin (in words) (kisspeptin) | secretion of GnRH and expression and secretion of gonadotropin (GnRH neurons) | expression levels of glucose transporter 4 (mice) | food intake (mice) | glucose uptake / glucose transporter 8 expression (mice) | synthesis of triglycerides in adipose tissue (mice) | testosterone synthesis (mice) | secretion of LH and FSH (LH and FSH) |
| --- | --- | --- | --- | --- | --- | --- | --- | --- |
| RFamide-related peptide-3 [RFRP-3] | could bind directly to kisspeptin | inhibit the secretion of GnRH via its receptor on GnRH neurons, thus acting on the pituitary system to inhibit the expression and secretion of gonadotropin, LH and FSH | – | – | – | – | – | – |
| SIKPSAYLPLRFa [GnIH, gonadotropin-inhibitory hormone] | – | – | increased the expression levels of glucose transporter 4 | increased food intake | reduced glucose uptake by downregulating the expression levels of glucose transporter 8 | increased the synthesis of triglycerides in adipose tissue | reduced testosterone synthesis | inhibit the secretion of LH and FSH in the brain of Japanese quail |
